Test results: ChEMBL document CHEMBL4020842, “Discovery of N1-(4-((7-Cyclopentyl-6-(dimethylcarbamoyl)-7 H-pyrrolo[2,3- d]pyrimidin-2-yl)amino)phenyl)- N8-hydroxyoctanediamide as a Novel Inhibitor Targeting Cyclin-dependent Kinase 4/9 (CDK4/9) and Histone Deacetlyase1 (HDAC1) against Malignant Cancer” (J Med Chem, 2018)
Active and inactive are the calls of the source. No cut-off for these calls is given here.

Key:
NCI-H460 [1] = assay: Induction of apoptosis in human NCI-H460 cells assessed as necrotic cells at 5 uM after 48 hrs by annexin V-FITC/propidium iodide staining based flow cytometry (reference value: 1.34%); format: functional
MDA-MB-231 [2] = assay: Induction of apoptosis in human MDA-MB-231 cells assessed as early apoptotic cells at 1 uM after 48 hrs by annexin V-FITC/propidium iodide staining based flow cytometry (reference value: 0.4%); format: functional
[3] = Half life in Sprague-Dawley rat at 20 mg/kg, po administered as single dose by HPLC analysis; format: ADME, organism-based; details: in vivo
[4] = Clearance in Sprague-Dawley rat at 20 mg/kg, ip administered as single dose by HPLC analysis; format: ADME, organism-based; details: in vivo
A549 [5] = assay: Induction of apoptosis in human A549 cells assessed as late apoptotic cells at 10 uM after 48 hrs by annexin V-FITC/propidium iodide staining based flow cytometry (reference value: 0.88%); format: functional
MDA-MB-468 = assay: Cytotoxicity against human MDA-MB-468 cells assessed as reduction in cell viability after 72 hrs by CCK8 assay; format: functional, cell-based; details: MDA-MB-468, 72 h
MDA-MB-231 [6] = assay: Cell cycle arrest in human MDA-MB-231 cells assessed as accumulation at G2 phase at 2.5 to 10 uM after 24 hrs by propidium iodide staining based flow cytometry; format: functional
How it was run: (§1)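 Cells were exposed for 24 h to a range of concentrations (625 nM, 2.5 and 10 µM), with DMSO vehicle as control. They were then stained with propidium iodide and analysed by flow cytometry to obtain the percentages of cells in G0/G1, S and G2 phases.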

[7] = Aqueous solubility in water at 1 mg using acid formulation sonicated for 24 hrs and incubated under unstirred condition for 24 hrs by HPLC method; format: physicochemical
HepG2 [8] = assay: Downregulation of Cyclin-D1 protein expression in human HepG2 cells after 48 hrs by Western blot method; format: functional, cell-based
How it was run: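 Treated cells were lysed and CDK4 and cyclin D1 protein levels were assessed by Western blot.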

HepG2 [9] = assay: Induction of apoptosis in human HepG2 cells assessed as early apoptotic cells at 10 uM after 48 hrs by annexin V-FITC/propidium iodide staining based flow cytometry (reference value: 0.3%); format: functional
CDK4/Cyclin D3 = CDK4/Cyclin D3 (Homo sapiens, UniProt P11802); assay: Inhibition of recombinant human full length N-terminal GST-tagged CDK4/Cyclin-D3 co-expressed in baculovirus infected sf21 cells using Rb substrate in presence of [gamma33P]ATP after 10 mins by scintillation counting method
[10] = AUC (0 to infinity) in Sprague-Dawley rat at 20 mg/kg, iv administered as single dose by HPLC analysis; format: ADME, organism-based; parameters: dose 20 mg/kg, route intravenous, time infinity; details: in vivo
Mus musculus = assay: Downregulation of phosphorylated Rb level in tumor of Balb/c mouse implanted with mouse Fluc-labeled 4T1 cells at 90 to 130 mg/kg, po administered via gavage daily for 18 days by immunohistochemical analysis; format: functional, organism-based
How it was run: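 4T1 cells were labeled with firefly luciferase by lentiviral transduction and implanted orthotopically into the mammary fat pads of 6−8-week-old female BALB/c mice. Dosing by oral gavage began once tumors averaged 100 mm3, at 90 and 130 mg/kg. p-Rb in tumors was assessed by immunohistochemistry.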

CDK4/CDK9 (Homo sapiens) [11] = target: T1, CDK4/CDK9 (Homo sapiens) (UniProt P11802+P50750); assay: Inhibition of CDK4/CDK9 in human A549 cells assessed as reduction in Rb phosphorylation at Ser807/811 residues at 1 uM after 48 hrs by Western blot method; format: cell-based
T47D [12] = assay: Induction of apoptosis in human T47D cells after 48 hrs by Hoechst 33342 staining based assay; format: functional, cell-based
How it was run: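 T47D cultures were incubated with test agent for 48h, then stained with Hoechst 33342. Apoptotic bodies were examined by imaging and compared with untreated cells.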

4T1 = assay: Antitumor activity against mouse Fluc-labeled 4T1 cells implanted in Balb/c mouse assessed as tumor growth inhibition at 90 mg/kg, po administered daily via gavage for 18 days by bioluminescence assay relative to control; format: functional; details: 4T1, po, 432 h, read-out: TGI
How it was run: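 Fluc-labelled 4T1 cells (lentiviral transduction) were implanted orthotopically into the mammary fat pads of female BALB/c mice aged 6–8 weeks. Treatment started once tumours averaged 100 mm3, given daily by oral gavage. Tumour burden was followed by bioluminescence imaging of Fluc reporter expression.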

[13] = Clearance in Sprague-Dawley rat at 20 mg/kg, iv administered as single dose by HPLC analysis; format: ADME, organism-based; details: in vivo
NCI-H460 [14] = assay: Induction of apoptosis in human NCI-H460 cells assessed as late apoptotic cells at 5 uM after 48 hrs by annexin V-FITC/propidium iodide staining based flow cytometry (reference value: 1.29%); format: functional
A549 [15] = assay: Induction of apoptosis in human A549 cells assessed as caspase-3 cleavage after 48 hrs by Western blot method; format: functional, cell-based
How it was run: (§2)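 Cells were treated with or without compound and control for 48 h, then lysed. Bcl-2 and cleaved caspase 3 were assessed by Western blot.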

CDK4/CDK9 (Homo sapiens) [16] = target: T1, CDK4/CDK9 (Homo sapiens); assay: Inhibition of CDK4/CDK9 in human Hep3B cells assessed as reduction in Rb phosphorylation at Ser807/811 residues at 1 uM after 48 hrs by Western blot method; format: cell-based
MDA-MB-231 [17] = assay: Induction of apoptosis in human MDA-MB-231 cells assessed as caspase-3 cleavage after 48 hrs by Western blot method; format: functional, cell-based
How it was run: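 Cells were treated with or without test agent, alongside a control, for 48h. They were then lysed and analysed by Western blot for Bcl-2 protein and cleaved caspase 3.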

A549 [18] = assay: Induction of apoptosis in human A549 cells assessed as reduction in Bcl2 protein expression after 48 hrs by Western blot method; format: functional, cell-based; how it was run: as §2
Histone deacetylase 1 = Histone deacetylase 1 (Homo sapiens, UniProt Q13547); assay: Inhibition of HDAC1 in human NCI-H460 cells assessed as increase in acetylated-histone H3 level at 1 to 5 uM after 48 hrs by Western blot method; format: cell-based
CDK4/CDK9 (Homo sapiens) [19] = target: T1, CDK4/CDK9 (Homo sapiens); assay: Inhibition of CDK4/CDK9 in human T47D cells assessed as reduction in Rb phosphorylation at Ser807/811 residues at 1 uM after 48 hrs by Western blot method; format: cell-based
Hep 3B2 = assay: Cytotoxicity against human Hep3B cells assessed as reduction in cell viability after 72 hrs by CCK8 assay
MDA-MB-231 [20] = assay: Induction of apoptosis in human MDA-MB-231 cells assessed as late apoptotic cells at 10 uM after 48 hrs by annexin V-FITC/propidium iodide staining based flow cytometry (reference value: 1.53%); format: functional
MDA-MB-231 [21] = assay: Induction of apoptosis in human MDA-MB-231 cells assessed as late apoptotic cells at 1 uM after 48 hrs by annexin V-FITC/propidium iodide staining based flow cytometry (reference value: 1.53%); format: functional
A549 [22] = assay: Cell cycle arrest in human A549 cells assessed as accumulation at G0/G1 phase at 625 nM after 24 hrs by propidium iodide staining based flow cytometry; format: functional; how it was run: as §1
T47D [23] = assay: Induction of apoptosis in human T47D cells assessed as necrotic cells at 5 uM after 48 hrs by annexin V-FITC/propidium iodide staining based flow cytometry (reference value: 0.8%); format: functional
HepG2 [24] = assay: Induction of apoptosis in human HepG2 cells assessed as live cells at 5 uM after 48 hrs by annexin V-FITC/propidium iodide staining based flow cytometry (reference value: 96.7%); format: functional
HepG2 [25] = assay: Induction of apoptosis in human HepG2 cells assessed as caspase-3 cleavage after 48 hrs by Western blot method; format: functional, cell-based; how it was run: as §2

T1 sequence (P11802 whole entry, looked up): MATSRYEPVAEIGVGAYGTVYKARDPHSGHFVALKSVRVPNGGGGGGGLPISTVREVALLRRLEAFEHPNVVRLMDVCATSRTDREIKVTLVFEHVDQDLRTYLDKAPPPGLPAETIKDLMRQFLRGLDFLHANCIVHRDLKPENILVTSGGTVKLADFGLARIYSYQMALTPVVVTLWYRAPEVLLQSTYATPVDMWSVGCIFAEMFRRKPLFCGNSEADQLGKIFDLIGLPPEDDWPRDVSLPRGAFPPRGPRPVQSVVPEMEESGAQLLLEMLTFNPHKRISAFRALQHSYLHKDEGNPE
T1 sequence (P50750 whole entry, looked up): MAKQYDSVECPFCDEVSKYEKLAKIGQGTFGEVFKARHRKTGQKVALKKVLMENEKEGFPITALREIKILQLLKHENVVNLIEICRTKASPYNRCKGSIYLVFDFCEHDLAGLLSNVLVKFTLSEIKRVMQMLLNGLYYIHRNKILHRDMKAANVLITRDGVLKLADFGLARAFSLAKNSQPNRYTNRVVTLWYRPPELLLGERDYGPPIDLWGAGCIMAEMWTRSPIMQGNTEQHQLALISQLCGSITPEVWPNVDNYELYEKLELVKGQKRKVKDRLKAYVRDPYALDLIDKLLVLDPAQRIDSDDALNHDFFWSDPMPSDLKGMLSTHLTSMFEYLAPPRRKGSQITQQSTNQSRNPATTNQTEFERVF
Chain of Histone deacetylase 1 (Q13547 whole entry): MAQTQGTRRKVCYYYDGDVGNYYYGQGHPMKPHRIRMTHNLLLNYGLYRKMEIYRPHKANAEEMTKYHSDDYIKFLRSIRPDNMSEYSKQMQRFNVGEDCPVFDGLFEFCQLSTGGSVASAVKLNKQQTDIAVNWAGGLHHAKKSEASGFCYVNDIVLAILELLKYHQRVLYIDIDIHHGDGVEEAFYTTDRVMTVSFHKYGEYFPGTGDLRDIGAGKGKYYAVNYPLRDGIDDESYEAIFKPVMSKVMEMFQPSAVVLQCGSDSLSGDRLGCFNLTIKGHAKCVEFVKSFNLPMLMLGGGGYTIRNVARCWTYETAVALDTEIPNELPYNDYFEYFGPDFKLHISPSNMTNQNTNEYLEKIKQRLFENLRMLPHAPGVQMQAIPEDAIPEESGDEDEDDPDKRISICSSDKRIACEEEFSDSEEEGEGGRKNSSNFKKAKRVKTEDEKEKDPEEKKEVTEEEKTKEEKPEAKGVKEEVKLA
Chain of CDK4/Cyclin D3 (P11802 whole entry): as the sequence (P11802 whole entry, looked up) above
Chain of CDK4/Cyclin D3 (P30281 whole entry, further chain): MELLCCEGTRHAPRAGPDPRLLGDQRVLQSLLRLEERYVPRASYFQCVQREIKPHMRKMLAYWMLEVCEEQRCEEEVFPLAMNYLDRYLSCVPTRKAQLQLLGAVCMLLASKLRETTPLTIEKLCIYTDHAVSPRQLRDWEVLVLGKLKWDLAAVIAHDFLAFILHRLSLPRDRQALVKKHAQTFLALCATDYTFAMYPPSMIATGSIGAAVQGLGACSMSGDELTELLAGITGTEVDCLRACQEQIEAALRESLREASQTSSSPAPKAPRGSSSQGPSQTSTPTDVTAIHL

**Q.** What does the source list for CN(C)C(=O)c1cc2cnc(Nc3ccc(NC(=O)CCCCCCC(=O)NO)cc3)nc2n1C1CCCC1?
**A.** Activity (NCI-H460 [1]): 3.88%; Activity (MDA-MB-231 [2]): 0.78%; half-life [3]: 14.9 h; CL/F [4]: 210 mL/min/kg; Activity (A549 [5]): 27.7%; IC50 (MDA-MB-468): 1820 nM; Activity (MDA-MB-231 [6]): Active; solubility [7]: Insoluble; Activity (HepG2 [8]): Dose-dependent effect; Activity (HepG2 [9]): 9.32%; IC50 (CDK4/Cyclin D3): 8.8 nM; AUC(0-inf) [10]: 6160 ng·h/mL; Activity (Mus musculus): Active; inhibition (CDK4/CDK9 (Homo sapiens) [11]): Active; Activity (T47D [12]): Active; inhibition in vivo at 90 mg/kg (4T1): 70.3%; clearance [13]: 69 mL/min/kg; Activity (NCI-H460 [14]): 5.38%; Activity (A549 [15]): Active; inhibition (CDK4/CDK9 (Homo sapiens) [16]): Active; Activity (MDA-MB-231 [17]): Active; Activity (A549 [18]): Active; inhibition (Histone deacetylase 1): Active; inhibition (CDK4/CDK9 (Homo sapiens) [19]): Active; IC50 (Hep 3B2): 1240 nM; Activity (MDA-MB-231 [20]): 6.59%; Activity (MDA-MB-231 [21]): 1.97%; Activity (A549 [22]): Active; Activity (T47D [23]): 0.82%; Activity (HepG2 [24]): 76.4%; Activity (HepG2 [25]): Active
